We go through one compound from ChEMBL document CHEMBL5046273, “Development of a Novel, Small-Molecule Brain-Penetrant Histone Deacetylase Inhibitor That Enhances Spatial Memory Formation in Mice” (J Med Chem, 2022).

The MTD is the highest dose tested that stayed within the study's limit of toxicity. In general, pIC50 refers to the negative decadic logarithm of the IC50, by convention in mol/L. For orientation: Tmax means the time from dosing to the highest level.

pIC50: −log10 of the molar value. Where only a bound is given, the exact number is not on record here.

For data set [1], the system named is DU-145. Kind of data set: Cytotoxicity against human DU-145 cells assessed as reduction in cell viability incubated for 48 hrs by MTT assay. It is filed as functional. An outline of the steps:
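DU145 cells grown in DMEM with 10% FBS, penicillin/streptomycin and L-glutamine at 37 °C and 5% CO2. Cells seeded at 14 000/well and allowed to adhere 24 h. Compounds diluted from 10 mM DMSO stocks into medium (final 25–100 μM), DMSO vehicle, triplicate wells, 48 h. MTT 250 μg/mL for 4 h, dissolved in DMSO, A570 (ref 690). Normalized to DMSO; three independent experiments.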

The nature of data set [2]: Toxicity in ip dosed BALB/c mouse assessed as maximum tolerated dose measured after 2 weeks. The following applies: in vivo, 336 h. It is filed as organism-based. An outline of the steps:
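Healthy BALB/c mice, compound in 20% DMSO/saline, single i.p. dose. One mouse each at 200, 100 and 50 mg/kg, then 25, 12.5 and 6.25 mg/kg if needed, repeated until a tolerated dose was found. Last test repeated once. Mice weighed daily for 8 days; euthanized at >20% weight loss or overt toxicity. Morbidity/mortality followed over 2 weeks; triplicate experiments.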

Data set [3] concerns the target Histone deacetylase 2 (Homo sapiens, UniProt Q92769). Kind of data set: Inhibition of HDAC2 in human DU-145 cells assessed as increase in histone H3 acetylation after 24 hrs by immunofluorescence microscopy. It is filed as cell-based.
The target of data set [4] is T1, Protein deacetylase HDAC6 (Homo sapiens, UniProt Q9UBN7).
T1 sequence (Q9UBN7 whole entry): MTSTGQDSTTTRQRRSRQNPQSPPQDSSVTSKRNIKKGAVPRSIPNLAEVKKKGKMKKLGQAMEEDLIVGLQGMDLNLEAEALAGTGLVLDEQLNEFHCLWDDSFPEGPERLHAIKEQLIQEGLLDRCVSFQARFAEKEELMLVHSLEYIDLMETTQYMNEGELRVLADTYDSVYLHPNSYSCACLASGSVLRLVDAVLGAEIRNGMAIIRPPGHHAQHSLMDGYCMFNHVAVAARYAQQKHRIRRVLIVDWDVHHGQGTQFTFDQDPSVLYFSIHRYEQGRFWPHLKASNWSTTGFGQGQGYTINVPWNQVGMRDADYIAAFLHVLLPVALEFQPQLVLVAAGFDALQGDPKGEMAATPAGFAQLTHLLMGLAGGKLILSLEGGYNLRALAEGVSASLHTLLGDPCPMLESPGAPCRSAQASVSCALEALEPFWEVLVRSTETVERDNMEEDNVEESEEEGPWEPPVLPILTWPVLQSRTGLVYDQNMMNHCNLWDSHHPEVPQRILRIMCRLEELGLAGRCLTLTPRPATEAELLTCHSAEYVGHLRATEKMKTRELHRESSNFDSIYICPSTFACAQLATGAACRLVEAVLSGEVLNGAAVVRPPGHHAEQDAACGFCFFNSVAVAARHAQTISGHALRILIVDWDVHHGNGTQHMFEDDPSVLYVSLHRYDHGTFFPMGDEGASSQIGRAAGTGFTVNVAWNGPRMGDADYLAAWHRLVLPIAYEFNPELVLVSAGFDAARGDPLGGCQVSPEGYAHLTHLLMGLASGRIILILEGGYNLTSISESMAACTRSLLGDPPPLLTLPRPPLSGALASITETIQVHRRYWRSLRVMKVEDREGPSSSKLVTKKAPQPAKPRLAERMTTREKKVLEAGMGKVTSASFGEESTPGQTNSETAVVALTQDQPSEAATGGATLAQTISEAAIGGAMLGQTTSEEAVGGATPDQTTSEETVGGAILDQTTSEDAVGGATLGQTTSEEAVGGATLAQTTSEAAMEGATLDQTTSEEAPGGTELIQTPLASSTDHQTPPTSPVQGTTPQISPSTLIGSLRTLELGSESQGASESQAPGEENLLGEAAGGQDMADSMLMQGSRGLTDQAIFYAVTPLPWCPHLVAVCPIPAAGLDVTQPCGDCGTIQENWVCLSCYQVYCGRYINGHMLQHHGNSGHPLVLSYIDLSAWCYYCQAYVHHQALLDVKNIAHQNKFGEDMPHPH
Kind of data set: Inhibition of HDAC6 in human DU-145 cells assessed as increase in histone H3 acetylation after 24 hrs by immunofluorescence microscopy. It is filed as cell-based.

Data set [5] is described as follows: Drug uptake in BALB/c mouse hippocampus at 20 to 40 mg/kg, ip measured after 10 mins by mass spectroscopy method. It is filed as ADME, organism-based. The following applies: in vivo, dose 20-40 mg/kg. In outline:
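BALB/c mice were dosed i.p.: 20 mg/kg with brains taken at 10 min (two mice), or 40 mg/kg with brains taken at 10 and 30 min. Dorsal hippocampus was dissected on wet ice, extracted in acetonitrile and analysed by LC–MS/MS in MRM mode (m/z 485 [M+Na+] transitions) against a 4,5-diphenylimidazole internal standard.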

Data set [6] is described as follows: Tmax in Swiss Webster mouse blood at 40 mg/kg, ip by LC-MS/MS analysis. It is filed as ADME, organism-based. An outline of the steps:
(§1)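 Single i.p. dose of 40 mg/kg in Swiss Webster mice; blood, brain and liver taken at several time points. Tissues homogenized in acetonitrile, centrifuged, spin-filtered, dried and reconstituted, with 4,5-diphenylimidazole as instrument standard. Quantified by LC–MS/MS on a C18 column with a formic acid/MeCN gradient. Mean ± SD (n = 4), fitted to a two-compartment PK model.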

Data set [7] in a line: Half life in Swiss Webster mouse blood at 40 mg/kg, ip by LC-MS/MS analysis. It is filed as ADME, organism-based. The following applies: in vivo. In outline: as §1
Data set [8] is described as follows: AUC in Swiss Webster mouse brain at 40 mg/kg, ip by LC-MS/MS analysis. It is filed as ADME, organism-based. Also on record: dose 40 mg/kg. Particulars: in vivo; call rule not given here. In outline:
as §1

The nature of data set [9]: Half life in Swiss Webster mouse liver at 40 mg/kg, ip by LC-MS/MS analysis. The following applies: in vivo. It is filed as ADME, organism-based. An outline of the steps: as §1
A short description of data set [10]: AUC in Swiss Webster mouse liver at 40 mg/kg, ip by LC-MS/MS analysis. It is filed as ADME, organism-based. Also on record: dose 40 mg/kg. Particulars: in vivo. An outline of the steps:
as §1

Sequence of Histone deacetylase 2 (Q92769 whole entry): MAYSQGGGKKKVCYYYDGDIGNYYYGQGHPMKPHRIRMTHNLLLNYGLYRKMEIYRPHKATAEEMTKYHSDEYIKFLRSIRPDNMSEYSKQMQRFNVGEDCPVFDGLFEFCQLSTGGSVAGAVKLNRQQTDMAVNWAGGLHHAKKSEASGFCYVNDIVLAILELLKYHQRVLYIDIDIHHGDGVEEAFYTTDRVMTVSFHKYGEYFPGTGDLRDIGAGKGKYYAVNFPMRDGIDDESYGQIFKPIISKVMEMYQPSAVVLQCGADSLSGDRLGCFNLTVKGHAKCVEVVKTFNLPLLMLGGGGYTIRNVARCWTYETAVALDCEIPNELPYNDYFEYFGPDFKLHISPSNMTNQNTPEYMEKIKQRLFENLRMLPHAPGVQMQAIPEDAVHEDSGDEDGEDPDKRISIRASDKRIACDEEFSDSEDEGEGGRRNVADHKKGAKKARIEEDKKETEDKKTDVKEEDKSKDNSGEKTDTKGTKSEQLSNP

As to `CC(C)(C)OC(=O)CC(O)/C=C/CCSSCC/C=C/C(O)CC(=O)OC(C)(C)C` (stereo unspecified), the Activity entry in data set [1] is “Dose-Dependent Effect”. Moreover, the CC50 in [1] (read-out: LD50 (the source's name)) was found to be 39 µM. Besides, the MTD in data set [2] is above 200 mg/kg. In addition, the pIC50 was 5.00 in data set [3] and 4.92 in data set [4]. Besides, in data set [5], the Drug uptake result is given as “Active”. For the same compound, the Tmax in data set [6] is 10 min. The t1/2 turned out to be 45.4 min in data set [7] and 41 min in [9]. The AUC was 2019 ng·min/g in data set [8] and 31091 ng·min/g in [10].
